# PMC2784041 (Environmental Microbiology, 2009)
# Read-outs that look alike come from different tables or passages of the source.
# Columns and labels:
# Test in all cases: spectrophotometric ring-cleavage assay, non-linear Michaelis-Menten fit
# EXDO-Dbt_s207 = format: biochemical; details: read-out: Km (μM) ^b, partially purified enzyme
# EXDO-D_s4 = format: biochemical, uncultured bacterium; details: read-out: Km (μM) ^b; 50 mM K/Na-phosphate pH 8.0, air-saturated; partially purified enzyme
# Procedure, shortened: (§1)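 Enzyme came from E. coli EPI300-T1R fosmid clones grown at 37°C in LB with 0.01% L-arabinose and 25 μg ml−1 chloramphenicol, harvested in late exponential phase. Extracts were partially purified by anion exchange chromatography. Ring-cleavage product was followed spectrophotometrically in 50 mM air-saturated K/Na-phosphate pH 8.0 (catechol ε375, 3-methylcatechol ε388, 2,3-dihydroxybiphenyl ε434). Km was obtained from initial velocities over 1–100 μM substrate by non-linear Michaelis–Menten regression.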
# EXDO-D_s45 = format: biochemical, uncultured bacterium; details: read-out: Km (μM) ^b; 50 mM K/Na-phosphate pH 8.0, air-saturated; partially purified enzyme
# Procedure, shortened: as §1
# EXDO-K2_s3 = format: biochemical; details: read-out: Km (μM) ^b; 50 mM K/Na-phosphate pH 8.0, air-saturated; partially purified enzyme
# Procedure, shortened: as §1
# EXDO-K2_s129 = format: biochemical; details: read-out: Km (μM) ^b; 50 mM K/Na-phosphate pH 8.0, air-saturated; partially purified enzyme
# Procedure, shortened: as §1
# EXDO-K2_s162 = format: biochemical; details: read-out: Km (μM) ^b; 50 mM K/Na-phosphate pH 8.0, air-saturated; partially purified enzyme
# Procedure, shortened: as §1
# EXDO-K2_s7 = format: biochemical; details: read-out: Km (μM) ^b; 50 mM K/Na-phosphate pH 8.0, air-saturated; partially purified enzyme
# Procedure, shortened: as §1
# EXDO-D_s151 = format: biochemical, uncultured bacterium; details: read-out: Km (μM) ^b; 50 mM K/Na-phosphate pH 8.0, air-saturated; partially purified enzyme
# Procedure, shortened: as §1
# [1] = 50 mM K/Na-phosphate pH 8.0, air-saturated
SMILES,"Km (EXDO-Dbt_s207; 50 mM acetic acid/NaOH pH 5.5, air-saturated)",Km (EXDO-D_s4),Km (EXDO-D_s45),Km (EXDO-K2_s3),Km (EXDO-K2_s129),Km (EXDO-K2_s162),Km (EXDO-K2_s7),Km (EXDO-Dbt_s207; [1]),Km (EXDO-D_s151)
"Oc1ccc2ccccc2c1O [1,2-dihydroxynaphthalene]",11.6 ± 1.4 µM,–,–,–,–,–,–,–,–
"Oc1cccc(-c2ccccc2)c1O [2,3-dihydroxybiphenyl]",–,3.7 ± 0.6 µM,0.61 ± 0.08 µM,2.1 ± 0.2 µM,2.1 ± 0.2 µM,1 ± 0.1 µM,0.84 ± 0.08 µM,4.2 ± 0.7 µM,–
Cc1cccc(O)c1O [3-methylcatechol],–,1.8 ± 0.3 µM,0.27 ± 0.1 µM,4.5 ± 0.6 µM,9.3 ± 1.1 µM,4.3 ± 0.7 µM,4.6 ± 0.4 µM,13.6 ± 1.9 µM,3.5 ± 1.5 µM
Oc1ccccc1O [catechol],–,1.4 ± 0.2 µM,0.27 ± 0.03 µM,–,–,–,–,35 ± 5 µM,1.1 ± 0.2 µM
